37 sequences from the array DNA melting data of Ke et al. (doi:10.1101/2024.01.08.574731) can be followed below.

A short description of data set [1]: melting temperature; fluorescence melt of hairpins on a sequencing array, two-state fit, raised by 9.35 °C to match UV melts. Conditions: sodium 0.088 M. The procedure, abridged: (§1)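 Bootstrapped two-state fits yielded melting temperature and folding enthalpy for library hairpins. Cy3 fluorescence, with annealed Cy3 and quencher oligos, was imaged on a sequenced MiSeq flow cell in 50 mM Na-HEPES pH 8.0, 25 mM NaCl in 2.5 °C steps up to 60 °C, and normalised to pre-quench Cy3 and to control constructs. Four replicates were combined by inverse variance, and fitted temperatures were raised by 9.35 °C to match UV melts.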

Data set [2] is described as follows: folding enthalpy; higher = less favourable; fluorescence melt of hairpins on a sequencing array, two-state fit. Conditions: sodium 0.088 M. A digest of the protocol: as §1

Regarding GGTCGTGGAAACACGGCC ((.((((....)))).)), the Tm in data set [1] worked out at 61.8 °C. Further, in data set [2], the folding enthalpy was -56.7 kcal/mol.
Taken in the same sequence, the figures for GTGGCCACGAAAGTGCAC (((..(((....)))))) were 38.1 °C and -12.5 kcal/mol.
Taken in the same sequence, the figures for GATCGAATTCTCGATC ((((((....)))))) were 51.4 °C and -43.3 kcal/mol.
Consider GCGTCACCGAAAGGTCGC (((..(((....)))))), for which the Tm in data set [1] is 51.2 °C. Besides, the folding enthalpy in data set [2] was -25.2 kcal/mol.
Take GGGTTCCGAAAGGACCC (((.(((....)))))): in data set [1], the Tm stood at 58.1 °C. Further, the folding enthalpy in data set [2] was -31.6 kcal/mol.
As for GCGTGACGAAAGTCCGC (((.(((....)))))), the Tm in data set [1] was 65 °C. Moreover, the folding enthalpy in data set [2] was -32.2 kcal/mol.
GCAATGCGAAAGCCTGGC ((.(.((....)).).)): the Tm in data set [1] was 34.2 °C. The folding enthalpy in data set [2] was -13.8 kcal/mol.
On to GCACTCGAAAGAGCTTGC ((((((....)))..))), for which the Tm in data set [1] worked out at 36.6 °C. In addition, in data set [2], the folding enthalpy was -19.1 kcal/mol.
Taken in the same sequence, the figures for GATCGGCGCACCGATC ((((((....)))))) were 59.9 °C and -37.4 kcal/mol.
With GATCGGTCCCCCGATC ((((((....)))))), the Tm in data set [1] was 55.7 °C. In data set [2], the folding enthalpy is -45 kcal/mol.
As for GACCCGGGAAACCGGGCC (.(((((....))))).), in data set [1], the Tm is 53.3 °C. Moreover, in data set [2], the folding enthalpy was -12.6 kcal/mol.
On to CCCTGGAAACAGGG (((((....))))), for which the Tm in data set [1] stood at 56.9 °C. The folding enthalpy in data set [2] was -20 kcal/mol.
Taken in the same sequence, the figures for GAAACTGGAAACGGTTTC (((((.(....).))))) were 44.5 °C and -34.5 kcal/mol.
Taken in the same sequence, the figures for GATCGGGGTCCGATC ((((((...)))))) were 58.6 °C and -32.1 kcal/mol.
As for GCTGAGTCGAAAGACAGC (((..(((....)))))), the Tm in data set [1] worked out at 44.5 °C. Besides, the folding enthalpy in data set [2] was -20.8 kcal/mol.
Taken in the same sequence, the figures for CGGTAGAAATACCG (((((....))))) were 48.6 °C and -28.2 kcal/mol.
Taken in the same sequence, the figures for GAGTCTGGAAACAGATTC ((.((((....)))).)) were 40.9 °C and -26.2 kcal/mol.
GATCCCACTGGGATC ((((((...)))))): the Tm in data set [1] was determined as 60.9 °C. Besides, the folding enthalpy in data set [2] was -34.8 kcal/mol.
Taken in the same sequence, the figures for GGCACGTCGAAAGACGCC (((..(((....)))))) were 40.7 °C and -11 kcal/mol.
Taken in the same sequence, the figures for GAAAAGCGAAAGCTTTC (((.(((....)))))) were 43.5 °C and -14.2 kcal/mol.
On the same counts, the results for GCCCGAGGAAACCCGAGC ((.((.(....).)).)) are 30.8 °C and -17.1 kcal/mol.
For GATCCTACCCAGGATC ((((((....)))))), the Tm in data set [1] was 51.2 °C. The folding enthalpy in data set [2] is -39.9 kcal/mol.
On the same counts, the results for GGTTTCACGAAAGTGACC (((..(((....)))))) are 29.2 °C and -12.3 kcal/mol.
On the same counts, the results for GCCGCCGGAAACGGCAGC ((.((((....)))).)) are 59.1 °C and -15.9 kcal/mol.
On the same counts, the results for GCTGCGCGAAAGCCAAGC (((..((....))..))) are 48.9 °C and -18.9 kcal/mol.
In the case of GAATCAGAAATGATTC ((((((....)))))), the Tm in data set [1] came out at 45.6 °C. Moreover, in data set [2], the folding enthalpy is -32.9 kcal/mol.
Taken in the same sequence, the figures for GGTCGACCGAAAGGTACC (((..(((....)))))) were 31.8 °C and -14 kcal/mol.
On the same counts, the results for GCGTATGCACGC ((((....)))) are 54.3 °C and -13.3 kcal/mol.
In the case of GTGCACGAAAGTGGCAC ((((((....))).))), in data set [1], the Tm stood at 59.4 °C. Besides, the folding enthalpy in data set [2] is -25.1 kcal/mol.
On the same counts, the results for GATCTACACTAGATC ((((((...)))))) are 41.7 °C and -20.8 kcal/mol.
On the same counts, the results for GTGCACGCGAAAGCGCAC (((..(((....)))))) are 56.3 °C and -15.4 kcal/mol.
On the same counts, the results for GATGGTGGAAACATCGTC ((.(.((....)).).)) are 47.8 °C and -22 kcal/mol.
Take GGAGAGCGAAAGCTGTCC (((.(((....))).))): in data set [1], the Tm stood at 58.2 °C. The folding enthalpy in data set [2] was -32.8 kcal/mol.
With GACGACCGAAAGGTGGTC (((.(((....))).))), the Tm in data set [1] was found to be 56 °C. Also, the folding enthalpy in data set [2] is -34.8 kcal/mol.
Taken in the same sequence, the figures for GTGCGGCCGAAAGGCCAC (((..(((....)))))) were 64.1 °C and -10.1 kcal/mol.
Taken in the same sequence, the figures for GATCCTAGGTAGGATC ((((((....)))))) were 52.9 °C and -38.7 kcal/mol.
Consider GGCGAGCCGAAAGGCGCC (((..(((....)))))), for which the Tm in data set [1] came out at 65 °C. Also, the folding enthalpy in data set [2] was -13.1 kcal/mol.
